The source made the active and inactive calls. No cut-off for these calls is given here.
How the values were obtained:
Human betaherpesvirus 5 [1] = assay: Antiviral activity against Human cytomegalovirus clinical isolate C076 harboring UL97 V353A mutant gene with UL27 del 301 to 311 codon by SEAP yield reduction assay relative to wild type; assay type: functional
Human betaherpesvirus 5 [2] = assay: Antiviral activity against Human cytomegalovirus T2890 expressing UL97 kinase with V353A mutant gene by SEAP yield reduction assay; assay type: functional, organism-based; settings: Human betaherpesvirus 5, T2890
In short: (§1)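 Cell-free virus was put on 6-day-old human embryonic lung fibroblast monolayers at MOI 0.01 to 0.02 and cultured 6 days across a maribavir range (six wells per assay). Supernatant SEAP was read by chemiluminescent substrate, and EC50 was derived by curve fitting. Values are the mean and standard error of at least 12 replicates over at least four dates. T2211 was run alongside on every date.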

Human betaherpesvirus 5 [3] = assay: Antiviral activity against Human cytomegalovirus T3037 expressing UL27 kinase with L426F mutant gene by SEAP yield reduction assay; assay type: functional, organism-based; settings: Human betaherpesvirus 5, T3037; in short: as §1
Human betaherpesvirus 5 [4] = assay: Antiviral activity against 0.01 to 0.02 MOI of Human cytomegalovirus T2931 expressing UL27 kinase 301 to 311 deletion with frame shift mutation at 311 codon assessed as growth inhibition at day 6 by SEAP yield reduction assay relative to control; assay type: functional, organism-based
Human betaherpesvirus 5 [5] = assay: Antiviral activity against Human cytomegalovirus T3020 expressing UL27 kinase with E22stop gene by SEAP yield reduction assay; assay type: functional, organism-based; settings: Human betaherpesvirus 5, T3020; in short: as §1
Human betaherpesvirus 5 [6] = assay: Ratio of EC50 for Human cytomegalovirus T2867 expressing UL27 kinase with A269T mutant gene to EC50 for Human cytomegalovirus T2211 expressing wild type UL27 gene; assay type: functional
In short: (§2)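 Each strain's maribavir EC50 comes from a 6-day SEAP yield reduction in human embryonic lung fibroblasts at MOI 0.01 to 0.02, fitted from supernatant chemiluminescence over at least 12 replicates on at least four dates. It is expressed relative to the EC50 of baseline strain T2211 assayed simultaneously on the same setup dates.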

Human betaherpesvirus 5 [7] = assay: Antiviral activity against Human cytomegalovirus T2867 expressing UL27 kinase with A269T mutant gene by SEAP yield reduction assay; assay type: functional, organism-based; settings: Human betaherpesvirus 5, T2867; in short: as §1
Human betaherpesvirus 5 [8] = assay: Antiviral activity against Human cytomegalovirus T3053 expressing UL27 kinase with V353E mutant gene by SEAP yield reduction assay; assay type: functional, organism-based; settings: Human betaherpesvirus 5, T3053; in short: as §1
Human betaherpesvirus 5 [9] = assay: Antiviral activity against Human cytomegalovirus clinical T2294 harboring UL97 T409M mutant gene with UL27 W153R mutant gene by SEAP yield reduction assay relative to wild type; assay type: functional
Human betaherpesvirus 5 [10] = assay: Antiviral activity against 0.01 to 0.02 MOI of Human cytomegalovirus T2867 expressing UL27 kinase with A269T mutant gene assessed as growth inhibition at day 6 by SEAP yield reduction assay relative to control; assay type: functional, organism-based
Human betaherpesvirus 5 [11] = assay: Antiviral activity against Human cytomegalovirus clinical T2294 harboring UL97 T409 mutant gene with UL27 E22stop mutant gene by SEAP yield reduction assay relative to wild type; assay type: functional
Human betaherpesvirus 5 [12] = assay: Ratio of EC50 for Human cytomegalovirus T3019 expressing UL27 kinase with 218delC mutant gene to EC50 for Human cytomegalovirus T2211 expressing wild type UL27 gene; assay type: functional; in short: as §2
Human betaherpesvirus 5 [13] = assay: Ratio of EC50 for Human cytomegalovirus T3053 expressing UL27 kinase with V353E mutant gene to EC50 for Human cytomegalovirus T2211 expressing wild type UL27 gene; assay type: functional; in short: as §2
Human betaherpesvirus 5 [14] = assay: Antiviral activity against Human cytomegalovirus T3019 expressing UL27 kinase with 218delC mutant gene by SEAP yield reduction assay; assay type: functional, organism-based; settings: Human betaherpesvirus 5, T3019; in short: as §1
Human betaherpesvirus 5 [15] = assay: Antiviral activity against Human cytomegalovirus T2211 expressing wild type UL27 kinase by SEAP yield reduction assay; assay type: functional, organism-based; settings: Human betaherpesvirus 5, T2211; in short: as §1
Human betaherpesvirus 5 [16] = assay: Antiviral activity against Human cytomegalovirus T2767 expressing UL27 kinase with L193Fmutant gene by SEAP yield reduction assay; assay type: functional, organism-based; settings: Human betaherpesvirus 5, T2767; in short: as §1
Human betaherpesvirus 5 [17] = assay: Ratio of EC50 for Human cytomegalovirus T2981 expressing UL27 kinase with W153R mutant gene to EC50 for Human cytomegalovirus T2211 expressing wild type UL27 gene; assay type: functional; in short: as §2
Human betaherpesvirus 5 [18] = assay: Antiviral activity against Human cytomegalovirus T2931 expressing UL27 kinase 301 to 311 deletion with frame shift mutation at 311 codon by SEAP yield reduction assay; assay type: functional, organism-based; settings: Human betaherpesvirus 5, T2931; in short: as §1
Human betaherpesvirus 5 [19] = assay: Ratio of EC50 for Human cytomegalovirus T2767 expressing UL27 kinase with L193Fmutant gene to EC50 for Human cytomegalovirus T2211 expressing wild type UL27 gene; assay type: functional; in short: as §2
Human betaherpesvirus 5 [20] = assay: Ratio of EC50 for Human cytomegalovirus T2899 expressing wild type UL27 kinase with N289D, D298G, N300G, P307L,V310A, D351N, I367V mutant gene to EC50 for Human cytomegalovirus T2211 expressing wild type UL27 gene; assay type: functional; in short: as §2
Human betaherpesvirus 5 [21] = assay: Antiviral activity against Human cytomegalovirus T2899 expressing wild type UL27 kinase with N289D, D298G, N300G, P307L,V310A, D351N, I367V mutant gene by SEAP yield reduction assay; assay type: functional, organism-based; settings: Human betaherpesvirus 5, T2899; in short: as §1
Human betaherpesvirus 5 [22] = assay: Antiviral activity against 0.01 to 0.02 MOI of Human cytomegalovirus T2266 harboring UL97 deletion of 537 through the end mutant gene assessed as growth inhibition at day 6 by SEAP yield reduction assay relative to control; assay type: functional, organism-based
Human betaherpesvirus 5 [23] = assay: Antiviral activity against Human cytomegalovirus clinical T2294 harboring UL97 T409 mutant gene with UL27 V353E mutant gene by SEAP yield reduction assay relative to wild type; assay type: functional
Human betaherpesvirus 5 [24] = assay: Ratio of EC50 for Human cytomegalovirus T3020 expressing UL27 kinase with E22stop gene to EC50 for Human cytomegalovirus T2211 expressing wild type UL27 gene; assay type: functional; in short: as §2
Human betaherpesvirus 5 [25] = assay: Ratio of EC50 for Human cytomegalovirus T3037 expressing UL27 kinase with L426F mutant gene to EC50 for Human cytomegalovirus T2211 expressing wild type UL27 gene; assay type: functional; in short: as §2
Human betaherpesvirus 5 [26] = assay: Antiviral activity against Human cytomegalovirus T2981 expressing UL27 kinase with W153R mutant gene by SEAP yield reduction assay; assay type: functional, organism-based; settings: Human betaherpesvirus 5, T2981; in short: as §1
Human betaherpesvirus 5 [27] = assay: Ratio of EC50 for Human cytomegalovirus T2931 expressing UL27 kinase 301 to 311 deletion with frame shift mutation at 311 codon to EC50 for Human cytomegalovirus T2211 expressing wild type UL27 gene; assay type: functional; in short: as §2
Human betaherpesvirus 5 [28] = assay: Ratio of EC50 for Human cytomegalovirus T2890 expressing UL97 kinase with V353A mutant gene to EC50 for Human cytomegalovirus T2211 expressing wild type UL27 gene; assay type: functional; in short: as §2
Human betaherpesvirus 5 [29] = assay: Ratio of EC50 for Human cytomegalovirus T2898 expressing UL27 kinase with W362stop gene N289D, D298G, N300G, P307L, V310A, D351N, I367V mutant gene to EC50 for Human cytomegalovirus T2211 expressing wild type UL27 gene; assay type: functional; in short: as §2
Human betaherpesvirus 5 [30] = assay: Antiviral activity against Human cytomegalovirus T2898 expressing UL27 kinase with W362stop gene N289D, D298G, N300G, P307L, V310A, D351N, I367V mutant gene by SEAP yield reduction assay; assay type: functional, organism-based; settings: Human betaherpesvirus 5, T2898; in short: as §1
Human betaherpesvirus 5 [31] = assay: Antiviral activity against 0.01 to 0.02 MOI of Human cytomegalovirus T2898 expressing UL27 kinase with W362stop gene N289D, D298G, N300G, P307L, V310A, D351N, I367V mutant gene assessed as growth inhibition at day 6 by SEAP yield reduction assay relative to control; assay type: functional, organism-based
Human betaherpesvirus 5 [32] = assay: Antiviral activity against 0.01 to 0.02 MOI of Human cytomegalovirus T2899 expressing wild type UL97 kinase with N289D, D298G, N300G, P307L,V310A, D351N, I367V mutant gene assessed as growth inhibition at day 6 by SEAP yield reduction assay relative to control; assay type: functional, organism-based

CC(C)Nc1nc2cc(Cl)c(Cl)cc2n1[C@H]1O[C@@H](CO)[C@H](O)[C@@H]1O [MARIBAVIR]
fold change (FC) (Human betaherpesvirus 5 [1]): 15
EC50 (Human betaherpesvirus 5 [2]): 1.48 µM
EC50 (Human betaherpesvirus 5 [3]): 0.21 µM
inhibition (Human betaherpesvirus 5 [4]): Active
EC50 (Human betaherpesvirus 5 [5]): 0.19 µM
Ratio EC50 (Human betaherpesvirus 5 [6]): 2
EC50 (Human betaherpesvirus 5 [7]): 0.19 µM
EC50 (Human betaherpesvirus 5 [8]): 0.2 µM
fold change (FC) (Human betaherpesvirus 5 [9]): 15
inhibition (Human betaherpesvirus 5 [10]): Active
fold change (FC) (Human betaherpesvirus 5 [11]): 15
Ratio EC50 (Human betaherpesvirus 5 [12]): 2.5
Ratio EC50 (Human betaherpesvirus 5 [13]): 2.1
EC50 (Human betaherpesvirus 5 [14]): 0.23 µM
EC50 (Human betaherpesvirus 5 [15]): 0.095 µM
EC50 (Human betaherpesvirus 5 [16]): 0.24 µM
Ratio EC50 (Human betaherpesvirus 5 [17]): 1.7
EC50 (Human betaherpesvirus 5 [18]): 0.29 µM
Ratio EC50 (Human betaherpesvirus 5 [19]): 2.6
Ratio EC50 (Human betaherpesvirus 5 [20]): 0.9
EC50 (Human betaherpesvirus 5 [21]): 0.084 µM
inhibition (Human betaherpesvirus 5 [22]): Active
fold change (FC) (Human betaherpesvirus 5 [23]): 15
Ratio EC50 (Human betaherpesvirus 5 [24]): 2
Ratio EC50 (Human betaherpesvirus 5 [25]): 2.2
EC50 (Human betaherpesvirus 5 [26]): 0.16 µM
Ratio EC50 (Human betaherpesvirus 5 [27]): 3.1
Ratio EC50 (Human betaherpesvirus 5 [28]): 16
Ratio EC50 (Human betaherpesvirus 5 [29]): 2.2
EC50 (Human betaherpesvirus 5 [30]): 0.21 µM
inhibition (Human betaherpesvirus 5 [31]): Active
inhibition (Human betaherpesvirus 5 [32]): Active
